In ChEMBL document CHEMBL4513216, “Probing the Open Global Health Chemical Diversity Library for Multistage-Active Starting Points for Next-Generation Antimalarials” (ACS Infect Dis, 2020):

Test: Toxicity liver stage against HepG2, at 10uM
Format: cell-based
Parameters: test concentration 10 uM, cell line HepG2-A16-CD81EGFP
Settings: human, HepG2-A16-CD81EGFP cells; read-out: INHIBITION
How it was run: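 Uninfected HepG2-A16-CD81EGFP cells, 3 × 10^3 per well, 1536-well, plated on prespotted compound at 10 μM final, parasite-free screening media added to match infected plates; puromycin 10 μM positive, DMSO 0.5% negative; run in parallel with 48 h PbLuc assay at 37 °C, 5% CO2; viability by CellTiter-Glo luminescence, normalized to controls.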

SMILES | cytotoxicity at 10 µM
COc1cc2nc(C)n(CC(=O)NCC(C)C)c(=O)c2cc1OC | -4.76%
CC(=O)c1cccc(NC(=O)Cn2cnc(-c3ccccc3)cc2=O)c1 | -12.3%
CS(=O)(=O)N1CCN(c2ccc(Nc3ccccn3)nn2)CC1 | -6.01%
N#Cc1cccc(C(=O)N2CC(c3nc(-c4ccc[nH]c4=O)no3)C2)c1 | -4.13%
CS(=O)(=O)C1CCN(S(=O)(=O)c2ccc(F)c(F)c2)C1 (configuration not stated) | -9.52%
CCOCC1CN(C(=O)N2CCCC2)Cc2cnn(C)c21 (configuration not stated) | -0.96%
Cc1ccc(CN2CC[C@H]3C[C@H](c4nc(C5CC5)cs4)O[C@@H]3C2)o1 | 3.81%
COc1cc(OC)c(-n2nnc(C(=O)O)c2C)cc1Cl | -16.8%
CCCNC(=O)NC(C)c1ccccn1 (configuration not stated) | -8.26%
Cc1nc(NC(=O)C(C)n2ncc(Br)c2C)sc1C (configuration not stated) | 10.3%
Cc1ccnc(C2(C)CCCN2S(=O)(=O)c2cccnc2)n1 (configuration not stated) | 5.95%
CC(=O)N1CCCC1(C)c1nc(C)no1 (configuration not stated) | 2.71%
O=C(O)c1cn2cc(C(F)(F)F)ccc2n1 | 3.52%
CN1CCN(C(=O)Cc2csc(-c3ccsc3)n2)C(c2ccccc2)C1 (configuration not stated) | -8.38%
Cc1ccnc2c1NC(=O)CN2C(=O)CCc1cccs1 | -19.5%
COc1cccc(COC(C)C(=O)NCc2nnc3n2CCC3)c1 (configuration not stated) | 8.67%
CC(NC(=O)N1CCC1)c1ccc(S(N)(=O)=O)cc1 (configuration not stated) | -8.64%
CC(C)(CNC(=O)C1CCCN(C(N)=O)C1)c1cccc(Cl)c1 (configuration not stated) | 1.75%
CC(C1CC1)N(C)Cc1nnc(-c2ccco2)o1 (configuration not stated) | -2.14%
Cc1cn2c(n1)CCC(NS(=O)(=O)c1sc(C)nc1C)C2 (configuration not stated) | -20.8%
CNC(=O)c1cccc(CCNS(C)(=O)=O)c1 | 13.4%
CN(C)c1ccc(C(=O)N2CCCC2c2ccc(Cl)cc2)cc1 (configuration not stated) | 1.21%
COCCCn1ccc(NC(=O)NCc2cccc(N(C)C)c2)n1 | 2.4%

SMILES | cytotoxicity at 10 µM
COCC(C)NC(=O)Nc1cc(-c2ccccc2C)nn1CCO (configuration not stated) | -14.3%
COc1c(CNCC(O)COc2ccc3c(c2)OCO3)c(C)nn1C (configuration not stated) | 3.07%
c1ccc2c(c1)CCC21CN(CCc2ccncc2)CCO1 (configuration not stated) | -0.934%
CC(C(=O)N1CCOCC1)N1CCc2cncnc2C1 (configuration not stated) | -5.05%
CCC1COCCN1C(=O)NCc1cccc(-c2cnn(C)c2)c1 (configuration not stated) | -1.62%
CC(C)Cc1noc(COc2ccc(N(C)C(N)=O)cc2)n1 | 34.4%
CCn1nc(C)c(CNCCn2cc(C)cn2)c1C | -4.91%
O=C(c1ccc(O)nc1)N1CCN(C(=O)c2ccc(F)c(F)c2)CC1 | -10.3%
CC(C)C(C)(C#N)NC(=O)Cn1cc(I)cn1 (configuration not stated) | 18.1%
CN(C(=O)c1cccc(OCC(F)F)n1)c1ccc2c(c1)CCO2 | 43%
FC(F)(F)c1cc(NCCn2ncnn2)nc(-c2cccnc2)n1 | 18.9%
CCC(C(=O)N1CCCSCC1)N1CCCC1=O (configuration not stated) | 6.27%
Cc1cnn(CCNc2nc(C)cc(N(C)C)n2)c1 | 5.36%
CNc1nc(CNC(=O)Nc2ccc(OC)cc2C)cs1 | -8.17%
CCN(CC(=O)NC)S(=O)(=O)N1CCCCCC1 | 5.04%
CCCc1nc(C)c(C(=O)NS(=O)(=O)c2ccc(C#N)cc2)s1 | -12%
O=C(c1ccco1)N1CCCC1C1CCN(Cc2ccccc2)CC1 (configuration not stated) | 0.821%
CN(C)c1cc(C(=O)NCCc2n[nH]c(=O)[nH]2)ccn1 | -1.89%
Cc1csc(N2CCN(Cc3cnc(C)s3)CC2C)n1 (configuration not stated) | 14.7%
CCN1CC2(CC1=O)CN(C(=O)NC(C)C)CCN(S(C)(=O)=O)C2 (configuration not stated) | -3.67%
CN1C(=O)C(c2cccnc2)CC12CCN(Cc1nccs1)CC2 (configuration not stated) | -1.16%
O=C(c1ccco1)N1CCc2onc(Cn3cccn3)c2C1 | -1.22%
Cc1nc2c(c(N3CCC(O)(CN4CCCC4)CC3)n1)CCN(C)CC2 | -2.84%

SMILES | cytotoxicity at 10 µM
CNc1nc(C(=O)N2CCC3(CCCN(CC4CC4)C3=O)C2)cs1 (configuration not stated) | 5.33%
Cc1nc(C)n(CC(C)C(=O)N2CCC(N3CCC(O)CC3)CC2)n1 (configuration not stated) | 1.43%
CC(c1nccs1)n1cc(-c2cc(CN3CCCCC3)cs2)nn1 (configuration not stated) | 1.22%
Cc1nc(-c2cccnc2)ncc1C(=O)N1CCC(c2ncc[nH]2)CC1 | 0.626%
COc1ccc(NC(=O)N2CCC3(CC2)NC(=O)CC3C(=O)O)cc1Cl (configuration not stated) | -3.06%
CN(Cc1cnccn1)C(=O)c1ccc(CSc2nnc[nH]2)o1 | 1.22%
CN(CCCOc1ccccc1Cl)C(=O)CN1CCCCCC1=O | -9.63%
O=C(CCn1cccn1)N1CCC(C2CCN(c3ncccn3)CC2)C1 (configuration not stated) | 5.33%
COc1ccc(C(=O)O)cc1-c1cccc2c1CCNC2 | 0.979%
Cc1cc(C(=O)N(C)C2CCN(C)C2)c2ccc(F)cc2n1 (configuration not stated) | -2.55%
COc1ccc(Cn2cc(C(=O)N(C)Cc3cnccn3)nn2)cc1 | 9.81%
CN(Cc1cccc(-n2cccn2)c1)C(=O)c1ccnc(N)c1 | -0.491%
Cc1ccccc1CN(Cc1ccncc1)CC(C)C | 11.9%
CCn1nc(C)cc1S(=O)(=O)N1CCC2(CC(=O)NC2=O)C1 (configuration not stated) | 0.0942%
CN(c1ncccc1CNCc1ncc[nH]1)C1CCCCC1 | -7.28%
CCN1CCC(CC(=O)N2CCN(c3ccccc3OC)CC2C)CC1 (configuration not stated) | -4.9%
Cc1cnccc1N1CCCN(C(=O)CCCS(N)(=O)=O)CC1 | -18.7%
Cc1nnc(CN(C)C2CCN(CCc3ccccn3)CC2)o1 | 1.04%
Cc1cnn(CC2CCCN2Cc2nnc(C(C)C)o2)c1 (configuration not stated) | -20.3%
Cn1ncc2c(N3CCN(C(=O)c4ccsc4)CC3)ncnc21 | -9.27%
CC(C(=O)NCc1ccc(N2CCCC2)nc1)n1cncn1 (configuration not stated) | -22.4%
CCc1nc(C2CCCN2Cc2ccn(C)c(=O)c2)no1 (configuration not stated) | -4.25%
CCN(CC)Cc1ccc(C(=O)N2CCN(CC(C)O)CC2)o1 (configuration not stated) | -9.65%

SMILES | cytotoxicity at 10 µM
CCc1nnc2n1CCN(C(=O)c1nc(-c3ccco3)sc1C)C2 | -1.19%
CCN(CC)CC(=O)N1CCCC1Cn1cccn1 (configuration not stated) | -3.08%
COc1ccc(S(=O)(=O)NCc2cccnc2N(C)C)cc1 | 5.32%
CNC(=O)CS(=O)(=O)Cc1cc(Cl)c2c(c1)OCCO2 | -4.17%
CCOc1ccccc1CNC1CCCN(Cc2noc(C)n2)C1 (configuration not stated) | -13.1%
Cc1cccc(C2(CNC(=O)CO)CCCC2)c1 | -19.1%
O=C1C(NS(=O)(=O)c2ccc(F)c(F)c2)CCN1Cc1ccccc1 (configuration not stated) | -2.81%
Cc1cc(C)n(C2CN(CC(O)c3ccc(S(C)(=O)=O)cc3)C2)n1 (configuration not stated) | -12.9%
CC(C)c1noc(CCCC(=O)NCC2CCS(=O)(=O)C2)n1 (configuration not stated) | -22.3%
Cc1ccc(NC2CCN(C(=O)c3cccnc3N(C)C)CC2)nn1 | -12.1%
c1ccc2c(OCCN3CCn4c(nnc4C4CC4)C3)cccc2c1 | -3.87%
c1ccc(Cc2nnc(CN3CCn4c(nnc4C4CC4)C3)o2)cc1 | -0.192%
CN(C)C1CCCN(C(=O)NCc2ccccc2-n2cccn2)C1 (configuration not stated) | -4.14%
Cc1cc(C)cc(OCCN(C)C(=O)NC(C)c2nncn2C)c1 (configuration not stated) | -19.1%
CCOc1ncccc1CNC(=O)NCCNC(=O)c1ccco1 | 1.16%
Cc1cccc(C(=O)NCCCN2CCc3ccccc3C2)c1C | -4.71%
CCc1noc(CN(Cc2cccs2)CC2CCCO2)n1 (configuration not stated) | -8.66%
CCc1nccn1C1CCCN(C(=O)c2ccoc2C)C1 (configuration not stated) | -28%
COc1cc(CNCc2c(C)nn(C)c2N(C)C)ccc1OCCO | -7.59%
Cc1cnn(CC2CN(Cc3nc(-c4ccccn4)no3)CCO2)c1 (configuration not stated) | -22.6%
Cc1nn(C)c(Cl)c1C1CCCN1CC(=O)Nc1cccnc1 (configuration not stated) | -17.2%
CC(=O)N1CCCN(C(=O)NC(C)Cn2cccn2)CC1 (configuration not stated) | -13%
CCc1nc(CN(C)C2CCN(Cc3nnc(C4CCC4)o3)C2)no1 (configuration not stated) | 0.239%

SMILES | cytotoxicity at 10 µM
O=S(=O)(CCNC1CCc2ncnn2C1)c1ccc(Cl)cc1 (configuration not stated) | -32.2%
O=C(Cc1cn2ccccc2n1)N1CCCC(n2cccn2)C1 (configuration not stated) | -5.16%
Cn1ccc(CN2CCN(CC3CC3)CC2)cc1=O | -16.6%
Cc1nc(CN(C)C2CCN(Cc3c(C)noc3C)C2)no1 (configuration not stated) | 6.66%
Cc1noc(C(C)N2CCN(Cc3cccc(C#N)c3)CC2)n1 (configuration not stated) | -5.72%
CN(Cc1ccco1)C(=O)CN1CCCC(Cn2cncn2)C1 (configuration not stated) | -4%
CCCc1n[nH]c(C2CN(C(=O)C3=COCCC3)CCO2)n1 (configuration not stated) | -5.04%
CC(C)c1noc(C(C)N2CCN(CCN3CCCC3=O)CC2)n1 (configuration not stated) | -10.6%
Cc1cnn(CCNCc2nnc(C3CC3)o2)c1 | -7.89%
CC(C)COC(=O)N1CCC2(CCNC2)C1 (configuration not stated) | -10.1%
Cc1ncc(CN2CCCC(O)(c3ccc(F)cc3)CC2)n1C (configuration not stated) | -4.04%
Cn1nc(COCC2CC2)c2c1CN(CC1CC1)CC2 | 13.8%
CCC(=O)N1CC[C@H]2[C@H](C[C@@H](Cn3cccn3)N2c2nccs2)C1 | 5.68%
CCc1ccc(CN2C[C@@H](C)C3(CCN(CC(=O)N(C)C)C3=O)C2)o1 (some centres not stated) | 1.11%
COc1ccc(CN2CCc3[nH]nc(C(=O)N(C)C)c3C2)cc1 | 5.18%
CC(C)CCN1C2(CCN(C(=O)CN(C)C)C2)c2ccccc2S1(=O)=O (configuration not stated) | -4.14%
CN(C)C(=O)[C@@H]1C[C@@H]2CCN(C3CCOCC3)C[C@H]2O1 | 7.86%
COCCN1C[C@@H]2CC[C@H]1CN(CC(=O)Nc1ccn(C)n1)C2 | -8.39%
CSc1ccccc1C(=O)N1C[C@@H]2CC[C@H]1CN(C(=O)N(C)C)C2 | -3.99%
O=C(CSc1ncccn1)N1C[C@@H]2CC[C@H]1CN(Cc1ccncc1)C2 | -13%
